Test results from ChEMBL document CHEMBL3797104, “Triazole tethered C5-curcuminoid-coumarin based molecular hybrids as novel antitubulin agents: Design, synthesis, biological investigation and docking studies” (Eur J Med Chem, 2016).
Values belong to the molecule of their own block, whether it stands above or below them.

Assays:
[1] = Cytotoxicity against human HCT116 cells assessed as growth inhibition at 50 uM after 48 hrs by SRB assay; type: functional; settings: HCT-116, 48 h, read-out: GI
Outline: (§1)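 Single-concentration screen at 50 µM. Cells grew 24 h at 37 °C, then had 48 h exposure in complete medium.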

[2] = Cytotoxicity against human COLO205 cells assessed as growth inhibition at 50 uM after 48 hrs by SRB assay; type: functional; settings: COLO 205, 48 h, read-out: GI; outline: as §1
[3] = Cytotoxicity against human THP1 cells assessed as growth inhibition at 50 uM after 48 hrs by SRB assay; type: functional; settings: THP-1, 48 h, read-out: GI; outline: as §1
Tubulin = assay: Inhibition of tubulin (unknown origin) polymerization measured after 1 hr by ELISA plate reader analysis; type: protein-complex assay, Homo sapiens
Outline: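 Kit-based turbidity assay using tubulin (10 mg in general tubulin buffer with GTP). Compounds were diluted from DMSO stocks, preincubated 2 min at 37 °C in general tubulin buffer, then tubulin diluted in polymerization buffer (general and glycerol tubulin buffers plus GTP) was added. Absorbance at 340 nm was read after 1 h at 37 °C.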

[4] = Cytotoxicity against human PC3 cells assessed as growth inhibition at 50 uM after 48 hrs by SRB assay; type: functional; settings: PC-3, 48 h, read-out: GI; outline: as §1
[5] = Cytotoxicity against human COLO205 cells after 48 hrs by SRB assay; type: functional, cell-based; settings: COLO 205, 48 h
Outline: (§2)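 SRB assay in 96-well plates. Cells were seeded and grown 24 h at 37 °C in a CO2 incubator, then given test material in complete medium for a further 48 h. Cells were fixed with cold 50% TCA for 1 h at 4 °C, stained 30 min with 0.4% SRB in 1% acetic acid, and washed with […]. IC50 was taken from multi-concentration testing, run only for hybrids giving >70% inhibition at 50 µM in at least one line.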

[6] = Cytotoxicity against human THP1 cells after 48 hrs by SRB assay; type: functional, cell-based; settings: THP-1, 48 h; outline: as §2
[7] = Cytotoxicity against human HCT116 cells after 48 hrs by SRB assay; type: functional, cell-based; settings: HCT-116, 48 h; outline: as §2

IC50 (Tubulin): 2.88 µM
Structure (SMILES): COc1ccc(/C=C/C(=O)/C=C/c2ccc(OCc3cn(CCOc4cc(=O)oc5ccccc45)nn3)c(OC)c2)cc1OC
inhibition of growth at 50 µM [1]: 82% | inhibition of growth at 50 µM [2]: 80% | inhibition of growth at 50 µM [3]: 90% | inhibition of growth at 50 µM [4]: 19% | IC50 [5]: 6.78 µM | IC50 [6]: 2.34 µM | IC50 [7]: 4.71 µM

IC50 (Tubulin): 7.65 µM
Structure (SMILES): COc1cc(/C=C/C(=O)/C=C/c2cccc3ccccc23)ccc1OCc1cn(CCOc2cc(=O)oc3ccccc23)nn1
inhibition of growth at 50 µM [1]: 83% | inhibition of growth at 50 µM [2]: 85% | inhibition of growth at 50 µM [3]: 89% | inhibition of growth at 50 µM [4]: 20% | IC50 [5]: 9.95 µM | IC50 [6]: 4.48 µM | IC50 [7]: 6.54 µM

IC50 (Tubulin): 1.55 µM
Structure (SMILES): COc1cc(/C=C/C(=O)/C=C/c2cc(OC)c(OC)c(OC)c2)ccc1OCc1cn(CCOc2cc(=O)oc3ccccc23)nn1
inhibition of growth at 50 µM [1]: 89% | inhibition of growth at 50 µM [2]: 86% | inhibition of growth at 50 µM [3]: 99% | inhibition of growth at 50 µM [4]: 22% | IC50 [5]: 4.68 µM | IC50 [6]: 0.82 µM | IC50 [7]: 2.21 µM
